Data as given in ChEMBL document CHEMBL1770131, “Radiosynthesis and preliminary evaluation of 4-[18F]fluoro-N-[4-[6-(isopropylamino)pyrimidin-4-yl]-1,3-thiazol-2-yl]-N-methylbenzamide as a new positron emission tomography ligand for metabotropic glutamate receptor subtype 1” (Bioorg Med Chem Lett, 2011).
Values belong to the compound of their own block, whether it stands above or below them. The source made the active and inactive calls. No cut-off for these calls is given here.

Experiments:
[1] = target: Metabotropic glutamate receptor 1 (Rattus norvegicus) (UniProt P23385); test: Binding affinity to mGluR1 in rat cerebellum at 1 MBq/ml after 30 mins by autoradiography; format: tissue-based; conditions: 1 M, tested as the 18F-labelled form
Metabotropic glutamate receptor 1 (Rattus norvegicus), sequence (P23385 19-1199 limits assumed): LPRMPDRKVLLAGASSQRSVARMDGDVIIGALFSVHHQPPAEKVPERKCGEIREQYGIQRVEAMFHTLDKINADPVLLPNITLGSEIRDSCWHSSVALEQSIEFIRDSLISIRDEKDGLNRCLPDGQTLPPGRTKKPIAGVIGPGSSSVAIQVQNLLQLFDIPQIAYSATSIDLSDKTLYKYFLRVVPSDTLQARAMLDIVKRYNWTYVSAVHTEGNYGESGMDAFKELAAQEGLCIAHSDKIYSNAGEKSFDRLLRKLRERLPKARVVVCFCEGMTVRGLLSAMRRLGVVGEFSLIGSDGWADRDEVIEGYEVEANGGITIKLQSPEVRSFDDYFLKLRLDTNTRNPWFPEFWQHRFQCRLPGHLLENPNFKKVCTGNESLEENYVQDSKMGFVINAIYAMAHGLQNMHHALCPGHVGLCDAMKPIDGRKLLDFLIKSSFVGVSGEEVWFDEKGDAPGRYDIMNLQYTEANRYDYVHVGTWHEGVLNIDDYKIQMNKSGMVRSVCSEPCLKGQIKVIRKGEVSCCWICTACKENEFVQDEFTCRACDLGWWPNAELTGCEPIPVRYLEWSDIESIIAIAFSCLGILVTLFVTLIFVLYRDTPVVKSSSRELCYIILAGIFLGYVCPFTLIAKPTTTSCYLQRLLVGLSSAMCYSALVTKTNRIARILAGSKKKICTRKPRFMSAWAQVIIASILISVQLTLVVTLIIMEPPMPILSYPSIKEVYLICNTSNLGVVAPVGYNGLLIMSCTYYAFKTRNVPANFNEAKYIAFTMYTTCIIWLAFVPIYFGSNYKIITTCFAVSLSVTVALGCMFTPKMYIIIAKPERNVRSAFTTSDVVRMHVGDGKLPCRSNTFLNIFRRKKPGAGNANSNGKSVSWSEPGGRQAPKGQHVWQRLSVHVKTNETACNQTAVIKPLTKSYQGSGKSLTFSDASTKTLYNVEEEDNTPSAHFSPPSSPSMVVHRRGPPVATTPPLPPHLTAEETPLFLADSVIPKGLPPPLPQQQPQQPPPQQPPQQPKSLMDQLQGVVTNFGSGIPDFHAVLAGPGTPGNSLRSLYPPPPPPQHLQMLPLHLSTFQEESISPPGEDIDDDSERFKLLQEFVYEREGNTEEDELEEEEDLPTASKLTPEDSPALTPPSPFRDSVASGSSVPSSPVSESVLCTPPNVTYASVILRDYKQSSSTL
In short: (§1)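 Rat brain sections pre-incubated 3 × 5 min at room temperature in Tris-HCl (50 mM, pH 7.4, 1.2 mM MgCl2, 2 mM CaCl2). Then incubated 30 min at room temperature in fresh buffer with radioligand (1 MBq/mL; in saline with 5% ethanol and Tween80), with or without 1 µM unlabeled ligand, JNJ16259685 or MPEP. Washed 3 × 5 min in cold buffer, dipped in cold water, air-dried, exposed to imaging plate.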

[2] = target: Metabotropic glutamate receptor 1 (Rattus norvegicus) (UniProt P23385); test: Binding affinity to mGluR1 in rat thalamus at 1 MBq/ml after 30 mins by autoradiography; format: tissue-based; conditions: 1 M, tested as the 18F-labelled form; in short: as §1
[3] = target: Metabotropic glutamate receptor 1 (Rattus norvegicus) (UniProt P23385); test: Binding affinity to mGluR1 in rat hippocampus at 1 MBq/ml after 30 mins by autoradiography; format: tissue-based; conditions: 1 M, tested as the 18F-labelled form; in short: as §1
[4] = target: Metabotropic glutamate receptor 1 (Rattus norvegicus) (UniProt P23385); test: Binding affinity to mGluR1 in rat striatum at 1 MBq/ml after 30 mins by autoradiography; format: tissue-based; conditions: 1 M, tested as the 18F-labelled form; in short: as §1
[5] = target: Metabotropic glutamate receptor 1 (Rattus norvegicus) (UniProt P23385); test: Binding affinity to mGluR1 in rat cerebral cortex at 1 MBq/ml after 30 mins by autoradiography; format: tissue-based; conditions: 1 M, tested as the 18F-labelled form; in short: as §1
[6] = target: Metabotropic glutamate receptor 1 (Rattus norvegicus) (UniProt P23385); test: Binding affinity to mGluR1 in rat pons-medulla at 1 MBq/ml after 30 mins by autoradiography; conditions: 1 M, tested as the 18F-labelled form; in short: as §1
[7] = target: Metabotropic glutamate receptor 1 (Rattus norvegicus) (UniProt P23385); test: Binding affinity to mGluR1 in rat cerebellum at 1 MBq/ml after 30 mins by autoradiography in presence of 1 uM non-radiolabeled compound; format: tissue-based; conditions: 1 M, tested as the 18F-labelled form; in short: as §1
[8] = target: Metabotropic glutamate receptor 1 (Rattus norvegicus) (UniProt P23385); test: Binding affinity to mGluR1 in rat thalamus at 1 MBq/ml after 30 mins by autoradiography in presence of 1 uM non-radiolabeled compound; format: tissue-based; conditions: 1 M, tested as the 18F-labelled form; in short: as §1
[9] = target: Metabotropic glutamate receptor 1 (Rattus norvegicus) (UniProt P23385); test: Binding affinity to mGluR1 in rat hippocampus at 1 MBq/ml after 30 mins by autoradiography in presence of 1 uM non-radiolabeled compound; format: tissue-based; conditions: 1 M, tested as the 18F-labelled form; in short: as §1
[10] = target: Metabotropic glutamate receptor 1 (Rattus norvegicus) (UniProt P23385); test: Binding affinity to mGluR1 in rat striatum at 1 MBq/ml after 30 mins by autoradiography in presence of 1 uM non-radiolabeled compound; format: tissue-based; conditions: 1 M, tested as the 18F-labelled form; in short: as §1
[11] = target: Metabotropic glutamate receptor 1 (Rattus norvegicus) (UniProt P23385); test: Binding affinity to mGluR1 in rat cerebral cortex at 1 MBq/ml after 30 mins by autoradiography in presence of 1 uM non-radiolabeled compound; format: tissue-based; conditions: 1 M, tested as the 18F-labelled form; in short: as §1
[12] = target: Metabotropic glutamate receptor 1 (Rattus norvegicus) (UniProt P23385); test: Binding affinity to mGluR1 in rat pons-medulla at 1 MBq/ml after 30 mins by autoradiography in presence of 1 uM non-radiolabeled compound; conditions: 1 M, tested as the 18F-labelled form; in short: as §1
[13] = target: Metabotropic glutamate receptor 1 (Rattus norvegicus) (UniProt P23385); test: Binding affinity to mGluR1 in rat whole brain at 1 MBq/ml after 30 mins by autoradiography in presence of 1 uM non-radiolabeled compound; conditions: 1 M, tested as the 18F-labelled form; in short: as §1
[14] = target: Metabotropic glutamate receptor 1 (Rattus norvegicus) (UniProt P23385); test: Binding affinity to mGluR1 in rat cerebellum at 1 MBq/ml after 30 mins by autoradiography in presence of 1 uM of mGluR1 antagonist JNJ16259685; format: tissue-based; conditions: 1 M, tested as the 18F-labelled form; in short: as §1
[15] = target: Metabotropic glutamate receptor 1 (Rattus norvegicus) (UniProt P23385); test: Binding affinity to mGluR1 in rat thalamus at 1 MBq/ml after 30 mins by autoradiography in presence of 1 uM of mGluR1 antagonist JNJ16259685; format: tissue-based; conditions: 1 M, tested as the 18F-labelled form; in short: as §1
[16] = target: Metabotropic glutamate receptor 1 (Rattus norvegicus) (UniProt P23385); test: Binding affinity to mGluR1 in rat hippocampus at 1 MBq/ml after 30 mins by autoradiography in presence of 1 uM of mGluR1 antagonist JNJ16259685; format: tissue-based; conditions: 1 M, tested as the 18F-labelled form; in short: as §1
[17] = target: Metabotropic glutamate receptor 1 (Rattus norvegicus) (UniProt P23385); test: Binding affinity to mGluR1 in rat striatum at 1 MBq/ml after 30 mins by autoradiography in presence of 1 uM of mGluR1 antagonist JNJ16259685; format: tissue-based; conditions: 1 M, tested as the 18F-labelled form; in short: as §1
[18] = target: Metabotropic glutamate receptor 1 (Rattus norvegicus) (UniProt P23385); test: Binding affinity to mGluR1 in rat cerebral cortex at 1 MBq/ml after 30 mins by autoradiography in presence of 1 uM of mGluR1 antagonist JNJ16259685; format: tissue-based; conditions: 1 M, tested as the 18F-labelled form; in short: as §1
[19] = target: Metabotropic glutamate receptor 1 (Rattus norvegicus) (UniProt P23385); test: Binding affinity to mGluR1 in rat pons-medulla at 1 MBq/ml after 30 mins by autoradiography in presence of 1 uM of mGluR1 antagonist JNJ16259685; conditions: 1 M, tested as the 18F-labelled form; in short: as §1
[20] = target: Metabotropic glutamate receptor 1 (Rattus norvegicus) (UniProt P23385); test: Binding affinity to mGluR1 in rat whole brain at 1 MBq/ml after 30 mins by autoradiography in presence of 1 uM of mGluR1 antagonist JNJ16259685; conditions: 1 M, tested as the 18F-labelled form; in short: as §1
[21] = target: Metabotropic glutamate receptor 1 (Rattus norvegicus) (UniProt P23385); test: Binding affinity to mGluR1 in rat cerebellum at 1 MBq/ml after 30 mins by autoradiography in presence of 1 uM of mGluR5 antagonist MPEP; format: tissue-based; conditions: 1 M, tested as the 18F-labelled form; in short: as §1
[22] = target: Metabotropic glutamate receptor 1 (Rattus norvegicus) (UniProt P23385); test: Binding affinity to mGluR1 in rat thalamus at 1 MBq/ml after 30 mins by autoradiography in presence of 1 uM of mGluR5 antagonist MPEP; format: tissue-based; conditions: 1 M, tested as the 18F-labelled form; in short: as §1
[23] = target: Metabotropic glutamate receptor 1 (Rattus norvegicus) (UniProt P23385); test: Binding affinity to mGluR1 in rat hippocampus at 1 MBq/ml after 30 mins by autoradiography in presence of 1 uM of mGluR5 antagonist MPEP; format: tissue-based; conditions: 1 M, tested as the 18F-labelled form; in short: as §1
[24] = target: Metabotropic glutamate receptor 1 (Rattus norvegicus) (UniProt P23385); test: Binding affinity to mGluR1 in rat striatum at 1 MBq/ml after 30 mins by autoradiography in presence of 1 uM of mGluR5 antagonist MPEP; format: tissue-based; conditions: 1 M, tested as the 18F-labelled form; in short: as §1
[25] = target: Metabotropic glutamate receptor 1 (Rattus norvegicus) (UniProt P23385); test: Binding affinity to mGluR1 in rat cerebral cortex at 1 MBq/ml after 30 mins by autoradiography in presence of 1 uM of mGluR5 antagonist MPEP; format: tissue-based; conditions: 1 M, tested as the 18F-labelled form; in short: as §1
[26] = target: Metabotropic glutamate receptor 1 (Rattus norvegicus) (UniProt P23385); test: Binding affinity to mGluR1 in rat pons-medulla at 1 MBq/ml after 30 mins by autoradiography in presence of 1 uM of mGluR5 antagonist MPEP; conditions: 1 M, tested as the 18F-labelled form; in short: as §1
[27] = Octanol-water distribution coefficient, Log D of the compound in at pH 7.4 by shaking method; format: physicochemical
In short: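 Radioligand partitioned between n-octanol and PBS at pH 7.4 by shaking. Vortexed 3 min at room temperature, centrifuged 3500 rpm for 5 min. 1 mL of each phase weighed and counted. Organic layer re-partitioned until Log D values were consistent. Log D = Log[cpm/g octanol / cpm/g PBS]. Done in triplicate.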

Cerebellum [28] = test: Biodistribution in Sprague-Dawley rat cerebellum at 5 MBq, iv after 30 mins by autoradiography; format: ADME, organism-based; conditions: in vivo, 0.5 h
In short: (§2)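 Male Sprague–Dawley rats given about 5 MBq radioligand in saline by tail vein, with or without co-injected JNJ16259685 at 1 mg/kg. Killed by cervical dislocation 30 min after injection. Brains frozen on dry ice, cut into 20 µm sagittal sections, and imaged by autoradiography as for the in vitro sections.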

Thalamus [29] = test: Biodistribution in Sprague-Dawley rat thalamus at 5 MBq, iv after 30 mins by autoradiography; format: ADME, organism-based; conditions: in vivo, 0.5 h; in short: as §2
Hippocampus [30] = test: Biodistribution in Sprague-Dawley rat hippocampus at 5 MBq, iv after 30 mins by autoradiography; format: ADME, organism-based; conditions: in vivo, 0.5 h; in short: as §2
Striatum [31] = test: Biodistribution in Sprague-Dawley rat striatum at 5 MBq, iv after 30 mins by autoradiography; format: ADME, organism-based; conditions: in vivo, 0.5 h; in short: as §2
Cerebral cortex [32] = test: Biodistribution in Sprague-Dawley rat cerebral cortex at 5 MBq, iv after 30 mins by autoradiography; format: ADME, organism-based; conditions: in vivo, 0.5 h; in short: as §2
Rattus norvegicus [33] = test: Biodistribution in Sprague-Dawley rat pons-medulla at 5 MBq, iv after 30 mins by autoradiography; format: ADME, organism-based; conditions: in vivo, 0.5 h; in short: as §2
Cerebellum [34] = test: Biodistribution in Sprague-Dawley rat cerebellum at 5 MBq, iv after 30 mins by autoradiography in presence of 1 mg/kg of mGluR1 antagonist JNJ16259685; format: organism-based; set-up: dose 1 mg/kg, route intravenous; conditions: in vivo, 0.5 h; in short: as §2
Thalamus [35] = test: Biodistribution in Sprague-Dawley rat thalamus at 5 MBq, iv after 30 mins by autoradiography in presence of 1 mg/kg of mGluR1 antagonist JNJ16259685; format: organism-based; set-up: dose 1 mg/kg, route intravenous; conditions: in vivo, 0.5 h; in short: as §2
Hippocampus [36] = test: Biodistribution in Sprague-Dawley rat hippocampus at 5 MBq, iv after 30 mins by autoradiography in presence of 1 mg/kg of mGluR1 antagonist JNJ16259685; format: organism-based; set-up: dose 1 mg/kg, route intravenous; conditions: in vivo, 0.5 h; in short: as §2
Striatum [37] = test: Biodistribution in Sprague-Dawley rat striatum at 5 MBq, iv after 30 mins by autoradiography in presence of 1 mg/kg of mGluR1 antagonist JNJ16259685; format: organism-based; set-up: dose 1 mg/kg, route intravenous; conditions: in vivo, 0.5 h; in short: as §2
Cerebral cortex [38] = test: Biodistribution in Sprague-Dawley rat cerebral cortex at 5 MBq, iv after 30 mins by autoradiography in presence of 1 mg/kg of mGluR1 antagonist JNJ16259685; format: organism-based; set-up: dose 1 mg/kg, route intravenous; conditions: in vivo, 0.5 h; in short: as §2
Rattus norvegicus [39] = test: Biodistribution in Sprague-Dawley rat pons-medulla at 5 MBq, iv after 30 mins by autoradiography in presence of 1 mg/kg of mGluR1 antagonist JNJ16259685; format: organism-based; set-up: dose 1 mg/kg, route intravenous; conditions: in vivo, 0.5 h; in short: as §2

Activity [1]: 719 PSL/mm2
Activity [2]: 739 PSL/mm2
Activity [3]: 680 PSL/mm2
Activity [4]: 568 PSL/mm2
Activity [5]: 375 PSL/mm2
Activity [6]: 222 PSL/mm2
Activity [7]: inactive
Activity [8]: inactive
Activity [9]: inactive
Activity [10]: inactive
Activity [11]: inactive
Activity [12]: inactive
Activity [13]: 6.9 PSL/mm2
Activity [14]: inactive
Activity [15]: inactive
Activity [16]: inactive
Activity [17]: inactive
Activity [18]: inactive
Activity [19]: inactive
Activity [20]: 6.7 PSL/mm2
Activity [21]: 683 PSL/mm2
Activity [22]: 618 PSL/mm2
Activity [23]: 602 PSL/mm2
Activity [24]: 497 PSL/mm2
Activity [25]: 316 PSL/mm2
Activity [26]: 181 PSL/mm2
SMILES: CC(C)Nc1cc(-c2csc(N(C)C(=O)c3ccc(F)cc3)n2)ncn1

logD [27]: 1.46
Drug uptake (Cerebellum [28]): 635.9 PSL/mm2
Drug uptake (Thalamus [29]): 672.6 PSL/mm2
Drug uptake (Hippocampus [30]): 428.1 PSL/mm2
Drug uptake (Striatum [31]): 478.5 PSL/mm2
Drug uptake (Cerebral cortex [32]): 342.2 PSL/mm2
Drug uptake (Rattus norvegicus [33]): 69.3 PSL/mm2
Drug uptake (Cerebellum [34]): 76.6 PSL/mm2
Drug uptake (Thalamus [35]): 63.1 PSL/mm2
Drug uptake (Hippocampus [36]): 58.3 PSL/mm2
Drug uptake (Striatum [37]): 54.1 PSL/mm2
Drug uptake (Cerebral cortex [38]): 49.6 PSL/mm2
Drug uptake (Rattus norvegicus [39]): 58.8 PSL/mm2
SMILES: CC(C)Nc1cc(-c2csc(N(C)C(=O)c3ccc([18F])cc3)n2)ncn1
